This passage reports Time and Activity results from ChEMBL document CHEMBL2417519, “Structure-activity relationships for ketamine esters as short-acting anaesthetics” (Bioorg Med Chem, 2013).

Holding throughout (type): functional
For experiment [1], the system named is Rattus norvegicus. Put plainly: Anesthetic effect in iv dosed Sprague-Dawley rat assessed as duration of loss of righting reflex. An outline of the steps: (§1)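 Adult female Sprague-Dawley rats (~350–450 g), restrained, tail marginal vein cannulated; drug at 10 mg/ml given by continuous iv infusion, initially 20 mg/kg/min until pedal withdrawal reflex score PWR = 1, then 6.7 mg/kg/min titrated up-and-down to keep dorsal recumbency and PWR = 1 to 10 min before cessation. Three rats per study, each its own ketamine control; randomised order, ≥1 h recovery between experiments.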

The subject of experiment [2] is Rattus norvegicus. The experiment can be described thus: Anesthetic effect in iv dosed Sprague-Dawley rat assessed as dose required to cause loss of righting reflex. In outline: as §1
The test system of experiment [3] is Rattus norvegicus. Put plainly: Anesthetic effect in iv dosed Sprague-Dawley rat assessed as time required to walk. In outline:
as §1

The subject of experiment [4] is Rattus norvegicus. The experiment can be described thus: Analgesic effect in iv dosed Sprague-Dawley rat assessed as dose required to cause pedal withdrawal reflex. An outline of the steps:
as §1

The test system of experiment [5] is Rattus norvegicus. The experiment can be described thus: Anesthetic effect in iv dosed Sprague-Dawley rat assessed as duration of recovery of righting reflex. In outline: as §1
For experiment [6], the system named is Rattus norvegicus. The experiment can be described thus: Analgesic effect in iv dosed Sprague-Dawley rat assessed as time required to cause pedal withdrawal reflex. An outline of the steps:
as §1

With `CCOC(=O)CCCNC1(c2ccccc2Cl)CCCCC1=O.Cl` (racemic), the results for the Time with Rattus norvegicus [1], in the experiment with Rattus norvegicus [3] and with Rattus norvegicus [5] were 70 s, 170 s and 95 s, respectively. Moreover, the Activity was found to be 24 mg/kg in the experiment with Rattus norvegicus [2] and 44 mg/kg with Rattus norvegicus [4].

Regarding `CCOC(=O)CCNC1(c2ccccc2Cl)CCCCC1=O.Cl` (racemic), the values for the Activity in the experiment on Rattus norvegicus [2] and in the experiment on Rattus norvegicus [4] were 48 mg/kg and 55 mg/kg, respectively.

As to `CC(C)OC(=O)CCN[C@@]1(c2ccccc2Cl)CCCCC1=O.Cl`, the Time was found to be 170 s in the experiment on Rattus norvegicus [1], 900 s with Rattus norvegicus [3], 190 s in the experiment on Rattus norvegicus [6] and 0 s with Rattus norvegicus [5]. Besides, the Activity with Rattus norvegicus [2] was 71 mg/kg; with Rattus norvegicus [4], 82 mg/kg.

`CCCOC(=O)CCCCNC1(c2ccccc2Cl)CCCCC1=O.Cl` (racemic): the Time with Rattus norvegicus [1] was 271 s; in the experiment on Rattus norvegicus [3], 90 s; in the experiment with Rattus norvegicus [6], 277 s; in the experiment with Rattus norvegicus [5], 45 s. The figures for the Activity in the experiment with Rattus norvegicus [2] and in the experiment on Rattus norvegicus [4] were 82 mg/kg and 83 mg/kg, respectively.

Consider `CCOC(=O)CCCCNC1(c2ccccc2Cl)CCCCC1=O.Cl` (racemic), for which the Time in the experiment on Rattus norvegicus [1] is given as 97 s; with Rattus norvegicus [3] it was 112 s. Besides, the values for the Activity with Rattus norvegicus [2] and in the experiment on Rattus norvegicus [4] were 34 mg/kg and 57 mg/kg, respectively.

As to `CC(C)OC(=O)CCCCNC1(c2ccccc2Cl)CCCCC1=O.Cl` (racemic), the Activity in the experiment with Rattus norvegicus [2] and with Rattus norvegicus [4] was 38 mg/kg in each case. In addition, the Time is 320 s with Rattus norvegicus [3] and 180 s in the experiment with Rattus norvegicus [5].

With `CNC1(c2ccccc2Cl)CCCCC1=O` (racemic) [KETAMINE], the Time with Rattus norvegicus [1] was determined as 51 s; with Rattus norvegicus [3], 900 s; with Rattus norvegicus [6], 60 s; in the experiment on Rattus norvegicus [5], 480 s. The figures for the Activity in the experiment on Rattus norvegicus [2] and with Rattus norvegicus [4] were 17 mg/kg and 21 mg/kg, respectively.

Take `CCOC(=O)CCCN(C)C1(c2ccccc2Cl)CCCCC1=O.Cl` (racemic): the Time in the experiment with Rattus norvegicus [1] worked out at 600 s; in the experiment with Rattus norvegicus [3] it was 0 s; in the experiment on Rattus norvegicus [6], 600 s; in the experiment with Rattus norvegicus [5], 0 s.

Take `CN(C)C1(c2ccccc2Cl)CCCCC1=O.Cl` (racemic): the Time in the experiment with Rattus norvegicus [1] is on record as 125 s; with Rattus norvegicus [3], 1740 s; in the experiment on Rattus norvegicus [6] it was 130 s; in the experiment with Rattus norvegicus [5] it was 1500 s. For the same compound, the Activity with Rattus norvegicus [2] and in the experiment with Rattus norvegicus [4] was 43 mg/kg each time.

`CCOC(=O)CCN(C)C1(c2ccccc2Cl)CCCCC1=O` (racemic): the Time with Rattus norvegicus [1] was determined as 280 s; in the experiment on Rattus norvegicus [3], 0 s; in the experiment on Rattus norvegicus [6], 290 s; with Rattus norvegicus [5], 0 s. Moreover, the Activity was 95 mg/kg in the experiment with Rattus norvegicus [2] and 99 mg/kg in the experiment with Rattus norvegicus [4].

On to `CCCOC(=O)CCCNC1(c2ccccc2Cl)CCCCC1=O.Cl` (racemic), for which the Time is recorded as 329 s with Rattus norvegicus [1], 65 s with Rattus norvegicus [3], 558 s in the experiment on Rattus norvegicus [6] and 10 s with Rattus norvegicus [5]. Further, the Activity in the experiment with Rattus norvegicus [2] amounted to 137 mg/kg; with Rattus norvegicus [4], 209 mg/kg.

Regarding `CC(C)OC(=O)CCN[C@]1(c2ccccc2Cl)CCCCC1=O.Cl`, the Activity is 74 mg/kg with Rattus norvegicus [2] and 84 mg/kg with Rattus norvegicus [4]. The Time with Rattus norvegicus [5] is on record as 15 s.

Consider `CC(=O)OCCCN[C@]1(c2ccccc2Cl)CCCCC1=O.Cl`, for which the Time in the experiment with Rattus norvegicus [1] was found to be 81 s. In addition, the Activity was 26 mg/kg in the experiment on Rattus norvegicus [2] and 34 mg/kg with Rattus norvegicus [4].

For `CC(C)OC(=O)CCNC1(c2ccccc2Cl)CCCCC1=O.Cl` (racemic), the Activity with Rattus norvegicus [2] was found to be 33 mg/kg; in the experiment with Rattus norvegicus [4], 37 mg/kg. Moreover, the Time in the experiment on Rattus norvegicus [5] was determined as 83 s.

`CCCOC(=O)CCNC1(c2ccccc2Cl)CCCCC1=O.Cl` (racemic): the Time is given as 404 s with Rattus norvegicus [1], 0 s in the experiment with Rattus norvegicus [3], 420 s in the experiment with Rattus norvegicus [6] and 0 s in the experiment with Rattus norvegicus [5]. For the same compound, the Activity is 131 mg/kg with Rattus norvegicus [2] and 136 mg/kg in the experiment with Rattus norvegicus [4].

In the case of `CN(C)[C@]1(c2ccccc2Cl)CCCCC1=O.Cl`, the Time stood at 94 s in the experiment on Rattus norvegicus [1], 1215 s in the experiment on Rattus norvegicus [3], 103 s in the experiment on Rattus norvegicus [6] and 880 s in the experiment with Rattus norvegicus [5]. In addition, the figures for the Activity in the experiment with Rattus norvegicus [2] and with Rattus norvegicus [4] were 32 mg/kg and 35 mg/kg, respectively.

Regarding `CCOC(=O)CCN[C@]1(c2ccccc2Cl)CCCCC1=O.Cl`, the Time in the experiment with Rattus norvegicus [1] was determined as 171 s; in the experiment with Rattus norvegicus [3], 80 s; in the experiment with Rattus norvegicus [6] it was 185 s; with Rattus norvegicus [5] it was 62 s. For the same compound, the Activity in the experiment on Rattus norvegicus [2] was determined as 59 mg/kg; in the experiment with Rattus norvegicus [4], 62 mg/kg.

Take `Cl.O=C1CCCC[C@]1(NCCCO)c1ccccc1Cl`: the Time in the experiment on Rattus norvegicus [1] came to 59 s; with Rattus norvegicus [3], 588 s; in the experiment with Rattus norvegicus [6], 102 s; with Rattus norvegicus [5], 341 s. The Activity in the experiment with Rattus norvegicus [2] turned out to be 21 mg/kg; in the experiment on Rattus norvegicus [4] it was 34 mg/kg.

As for `CC(C)OC(=O)CCCNC1(c2ccccc2Cl)CCCCC1=O.Cl` (racemic), the results for the Activity with Rattus norvegicus [2] and in the experiment on Rattus norvegicus [4] were 42 mg/kg and 66 mg/kg, respectively. Also, the Time with Rattus norvegicus [3] was determined as 110 s; with Rattus norvegicus [5], 37 s.

As for `COC(=O)CCCCN(C)C1(c2ccccc2Cl)CCCCC1=O` (racemic), the Time in the experiment with Rattus norvegicus [1] is recorded as 420 s; in the experiment on Rattus norvegicus [5], 0 s.
